Test results taken from ChEMBL document CHEMBL4261600 (Eur J Med Chem, 2018).

What was measured:
[1] = test system: Proto-oncogene tyrosine-protein kinase receptor Ret (Homo sapiens), P07949 [V804M]; assay: Binding affinity to human partial length RET V804M mutant (E713 to D1014 residues) expressed in bacterial expression system assessed as remaining unbound target protein level at 1000 nM by Kinomescan method relative to control
Procedure, shortened: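 KINOMEscan competition-binding profiling across the panel of 468 kinases and mutants, with inhibitor tested at 1 μM. Binding is expressed as percent of control, with DMSO as the reference control.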

[2] = Antiproliferative activity against human MEC2 cells after 72 hrs by Celltiter-Glo assay; assay type: functional; settings: MEC2, 72 h
Procedure, shortened: (§1)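 Cells seeded at 3000/well in 96-well plates, exposed to serially diluted compound for 72 h at 37 °C, 5% CO2. Viability read by CellTiter-Glo luminescence and normalized to DMSO control. GI50 derived from curve fit, mean of three independent measurements. Culture media: DMEM/10% FBS for adherent lines; IMDM for MV4-11 and MEC-1/2; RPMI 1640 for suspension lines and CHL.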

[3] = MRT (0 to t) in beagle dog at 10 mg/kg, po by LC-MS/MS analysis; assay type: ADME, organism-based, Canis lupus familiaris; settings: in vivo
[4] = target: Ribosomal protein S6 kinase alpha-5 (Homo sapiens) (UniProt O75582); assay: Binding affinity to wild-type human partial length C-terminal RPS6KA5 kinase domain 2 (V390 to T718 residues) expressed in bacterial expression system assessed as remaining unbound target protein level at 1000 nM by Kinomescan method relative to control
Procedure, shortened: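 Profiled in a KINOMEscan binding panel with the inhibitor at a single concentration of 1 μM. Binding to each kinase was read out as percent of control, relative to a DMSO control. Strong binders were defined as those with a percent control value below 1.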

[5] = target: Serine/threonine-protein kinase Nek4 (Homo sapiens) (UniProt P51957); assay: Binding affinity to wild-type human full length NEK4 (M1 to F841 residues) expressed in mammalian expression system assessed as remaining unbound target protein level at 1000 nM by Kinomescan method relative to control
Procedure, shortened: (§2)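 Single-point competition binding screen across a panel of 468 kinases and mutants, with the inhibitor at 1 μM. Binding is read out as percent of a DMSO control, and targets below 1 percent control were classed as strong binders.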

[6] = target: Mitogen-activated protein kinase kinase kinase kinase 4 (Homo sapiens) (UniProt O95819); assay: Binding affinity to wild-type human partial length MAP4K4 (M1 to R310 residues) expressed in bacterial expression system assessed as remaining unbound target protein level at 1000 nM by Kinomescan method relative to control
Procedure, shortened: (§3)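 KINOMEscan binding panel of 468 kinases/mutants. Inhibitor was tested at a single concentration of 1 μM. Binding is reported as percent of control, defined relative to a DMSO control.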

[7] = target: Ribosomal protein S6 kinase alpha-6 (Homo sapiens) (UniProt Q9UK32); assay: Binding affinity to wild-type human partial length C-terminal RSK4 kinase domain 2 (I401 to Y711 residues) expressed in bacterial expression system assessed as remaining unbound target protein level at 1000 nM by Kinomescan method relative to control
Procedure, shortened: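 KINOMEscan competition binding profile across a panel of 468 kinases and mutants, with the inhibitor tested at a single concentration of 1 μM. Binding is reported as percent of control, meaning signal relative to a DMSO control.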

[8] = target: Homeodomain-interacting protein kinase 2 (Homo sapiens) (UniProt Q9H2X6); assay: Binding affinity to wild-type human partial length HIPK2 (M153 to S564 residues) expressed in mammalian expression system assessed as remaining unbound target protein level at 1000 nM by Kinomescan method relative to control; procedure, shortened: as §3
[9] = target: Phosphatidylinositol 4,5-bisphosphate 3-kinase catalytic subunit alpha isoform (Homo sapiens) (UniProt P42336); assay: Binding affinity to wild-type human partial length PIK3CA (R108 to N1068 residues) expressed in mammalian expression system assessed as remaining unbound target protein level at 1000 nM by Kinomescan method relative to control
[10] = target: Serine/threonine-protein kinase Nek1 (Homo sapiens) (UniProt Q96PY6); assay: Binding affinity to wild-type human partial length NEK1 (M1 to K278 residues) expressed in bacterial expression system assessed as remaining unbound target protein level at 1000 nM by Kinomescan method relative to control
[11] = target: MAP kinase-interacting serine/threonine-protein kinase 1 (Homo sapiens) (UniProt Q9BUB5); assay: Binding affinity to wild-type human full length MKNK1 (M1 to L424 residues) expressed in mammalian expression system assessed as remaining unbound target protein level at 1000 nM by Kinomescan method relative to control; procedure, shortened: as §2
[12] = target: SRSF protein kinase 3 (Homo sapiens) (UniProt Q9UPE1); assay: Binding affinity to wild-type human partial length SRPK3 (P41 to P567 residues) expressed in bacterial expression system assessed as remaining unbound target protein level at 1000 nM by Kinomescan method relative to control
[13] = target: Serine/threonine-protein kinase SIK3 (Homo sapiens) (UniProt Q9Y2K2); assay: Binding affinity to wild-type human partial length QSK (A90 to L395 residues) expressed in mammalian expression system assessed as remaining unbound target protein level at 1000 nM by Kinomescan method relative to control
[14] = target: Mitogen-activated protein kinase kinase kinase 3 (Homo sapiens) (UniProt Q99759); assay: Binding affinity to wild-type human partial length MAP3K3 (E320 to Y626 residues) expressed in mammalian expression system assessed as remaining unbound target protein level at 1000 nM by Kinomescan method relative to control
Ramos = assay: Antiproliferative activity against human Ramos cells after 72 hrs by Celltiter-Glo assay; assay type: functional; procedure, shortened: as §1
[15] = target: cGMP-dependent protein kinase 2 (Homo sapiens) (UniProt Q13237); assay: Binding affinity to wild-type human partial length PRKG2 (S422 to F762 residues) expressed in mammalian expression system assessed as remaining unbound target protein level at 1000 nM by Kinomescan method relative to control
CDK2/Cyclin A2 = CDK2/Cyclin A2 (Homo sapiens, UniProt P24941); assay: Inhibition of recombinant full length His-tagged human CDK2/CyclinA expressed in baculovirus expression system
[16] = target: Proto-oncogene tyrosine-protein kinase Src (Homo sapiens) (UniProt P12931); assay: Binding affinity to wild-type human partial length SRC (L240 to L536 residues) expressed in bacterial expression system assessed as remaining unbound target protein level at 1000 nM by Kinomescan method relative to control
[17] = target: Dual specificity mitogen-activated protein kinase kinase 6 (Homo sapiens) (UniProt P52564); assay: Binding affinity to wild-type human partial length MEK6 (K36 to D334 residues) expressed in bacterial expression system assessed as remaining unbound target protein level at 1000 nM by Kinomescan method relative to control; procedure, shortened: as §3
[18] = target: Casein kinase I isoform gamma-3 (Homo sapiens) (UniProt Q9Y6M4); assay: Binding affinity to wild-type human full length CSNK1G3 (M1 to K447 residues) expressed in bacterial expression system assessed as remaining unbound target protein level at 1000 nM by Kinomescan method relative to control; procedure, shortened: as §2
[19] = Cmax in Sprague-Dawley rat at 3 mg/kg, iv by LC-MS/MS analysis; assay type: ADME, organism-based; set-up: dose 3 mg/kg, route intravenous; settings: in vivo

Chain of cGMP-dependent protein kinase 2 (Homo sapiens) (Q13237 whole entry, the tested form may be a part): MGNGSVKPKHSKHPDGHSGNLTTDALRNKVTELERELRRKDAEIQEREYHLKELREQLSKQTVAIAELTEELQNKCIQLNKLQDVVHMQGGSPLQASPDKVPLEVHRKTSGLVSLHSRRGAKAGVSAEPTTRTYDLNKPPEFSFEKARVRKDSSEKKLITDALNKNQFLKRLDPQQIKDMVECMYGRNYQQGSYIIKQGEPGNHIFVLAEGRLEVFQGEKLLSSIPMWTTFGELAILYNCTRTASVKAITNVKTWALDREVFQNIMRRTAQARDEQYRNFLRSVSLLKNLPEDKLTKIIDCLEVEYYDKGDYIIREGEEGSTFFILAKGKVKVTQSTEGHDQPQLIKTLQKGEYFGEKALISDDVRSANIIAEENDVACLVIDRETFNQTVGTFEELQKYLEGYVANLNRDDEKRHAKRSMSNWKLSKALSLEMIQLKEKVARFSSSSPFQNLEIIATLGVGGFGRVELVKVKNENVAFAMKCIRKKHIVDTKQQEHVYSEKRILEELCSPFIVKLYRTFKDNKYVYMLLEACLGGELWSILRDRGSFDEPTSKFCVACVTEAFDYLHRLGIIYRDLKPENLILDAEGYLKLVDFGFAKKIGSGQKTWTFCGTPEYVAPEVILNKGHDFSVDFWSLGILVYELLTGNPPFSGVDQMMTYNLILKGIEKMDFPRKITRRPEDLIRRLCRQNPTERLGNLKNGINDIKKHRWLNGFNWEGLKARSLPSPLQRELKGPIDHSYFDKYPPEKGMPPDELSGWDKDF
Chain of Serine/threonine-protein kinase Nek4 (Homo sapiens) (P51957 whole entry, looked up, the tested form may be a part): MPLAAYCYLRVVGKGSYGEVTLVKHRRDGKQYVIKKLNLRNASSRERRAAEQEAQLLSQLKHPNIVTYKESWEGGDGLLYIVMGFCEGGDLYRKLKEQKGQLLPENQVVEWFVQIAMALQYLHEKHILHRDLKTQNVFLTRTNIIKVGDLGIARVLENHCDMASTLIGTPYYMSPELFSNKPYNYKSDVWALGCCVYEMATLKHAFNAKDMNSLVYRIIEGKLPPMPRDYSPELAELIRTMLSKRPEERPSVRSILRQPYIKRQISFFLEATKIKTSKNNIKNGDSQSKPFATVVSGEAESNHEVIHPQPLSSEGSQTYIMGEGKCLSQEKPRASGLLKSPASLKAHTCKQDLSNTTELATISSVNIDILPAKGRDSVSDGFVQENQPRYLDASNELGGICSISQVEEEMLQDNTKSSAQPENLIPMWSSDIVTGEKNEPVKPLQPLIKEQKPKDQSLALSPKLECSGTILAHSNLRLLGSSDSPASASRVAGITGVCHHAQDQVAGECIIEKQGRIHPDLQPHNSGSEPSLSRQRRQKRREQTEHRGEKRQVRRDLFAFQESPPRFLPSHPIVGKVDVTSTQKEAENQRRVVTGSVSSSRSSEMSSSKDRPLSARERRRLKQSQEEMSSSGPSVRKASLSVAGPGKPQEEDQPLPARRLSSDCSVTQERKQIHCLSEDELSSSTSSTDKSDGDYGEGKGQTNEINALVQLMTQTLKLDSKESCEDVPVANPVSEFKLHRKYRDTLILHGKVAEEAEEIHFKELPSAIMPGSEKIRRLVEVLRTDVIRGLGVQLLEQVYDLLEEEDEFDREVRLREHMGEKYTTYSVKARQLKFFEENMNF
Chain of SRSF protein kinase 3 (Homo sapiens) (Q9UPE1 whole entry, the tested form may be a part): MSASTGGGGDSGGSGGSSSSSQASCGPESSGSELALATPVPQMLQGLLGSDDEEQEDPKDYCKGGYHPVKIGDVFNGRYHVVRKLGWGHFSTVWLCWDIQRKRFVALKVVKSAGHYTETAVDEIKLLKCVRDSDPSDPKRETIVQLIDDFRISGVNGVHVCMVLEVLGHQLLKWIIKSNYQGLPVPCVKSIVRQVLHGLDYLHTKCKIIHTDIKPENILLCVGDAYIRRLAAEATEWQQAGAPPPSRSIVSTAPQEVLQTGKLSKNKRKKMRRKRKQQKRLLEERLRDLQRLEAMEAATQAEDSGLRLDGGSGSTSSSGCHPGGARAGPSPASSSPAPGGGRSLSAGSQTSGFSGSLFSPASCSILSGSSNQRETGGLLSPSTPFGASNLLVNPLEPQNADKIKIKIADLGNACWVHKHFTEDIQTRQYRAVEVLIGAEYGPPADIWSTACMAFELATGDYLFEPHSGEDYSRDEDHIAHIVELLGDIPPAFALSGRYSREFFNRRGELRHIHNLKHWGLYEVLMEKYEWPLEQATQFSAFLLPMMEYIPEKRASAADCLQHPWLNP
Chain of Dual specificity mitogen-activated protein kinase kinase 6 (Homo sapiens) (P52564 whole entry, the tested form may be a part, canonical isoform): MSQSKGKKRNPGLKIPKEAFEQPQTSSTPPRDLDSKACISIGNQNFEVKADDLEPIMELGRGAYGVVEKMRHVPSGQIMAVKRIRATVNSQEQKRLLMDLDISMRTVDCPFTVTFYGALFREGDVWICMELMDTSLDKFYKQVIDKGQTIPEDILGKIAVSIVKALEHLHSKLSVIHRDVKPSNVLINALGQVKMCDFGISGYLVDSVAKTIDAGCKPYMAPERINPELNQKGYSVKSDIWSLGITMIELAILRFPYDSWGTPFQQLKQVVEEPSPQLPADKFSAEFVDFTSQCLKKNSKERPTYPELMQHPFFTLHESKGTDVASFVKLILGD
Chain of Phosphatidylinositol 4,5-bisphosphate 3-kinase catalytic subunit alpha isoform (Homo sapiens) (P42336 whole entry, the tested form may be a part, canonical isoform): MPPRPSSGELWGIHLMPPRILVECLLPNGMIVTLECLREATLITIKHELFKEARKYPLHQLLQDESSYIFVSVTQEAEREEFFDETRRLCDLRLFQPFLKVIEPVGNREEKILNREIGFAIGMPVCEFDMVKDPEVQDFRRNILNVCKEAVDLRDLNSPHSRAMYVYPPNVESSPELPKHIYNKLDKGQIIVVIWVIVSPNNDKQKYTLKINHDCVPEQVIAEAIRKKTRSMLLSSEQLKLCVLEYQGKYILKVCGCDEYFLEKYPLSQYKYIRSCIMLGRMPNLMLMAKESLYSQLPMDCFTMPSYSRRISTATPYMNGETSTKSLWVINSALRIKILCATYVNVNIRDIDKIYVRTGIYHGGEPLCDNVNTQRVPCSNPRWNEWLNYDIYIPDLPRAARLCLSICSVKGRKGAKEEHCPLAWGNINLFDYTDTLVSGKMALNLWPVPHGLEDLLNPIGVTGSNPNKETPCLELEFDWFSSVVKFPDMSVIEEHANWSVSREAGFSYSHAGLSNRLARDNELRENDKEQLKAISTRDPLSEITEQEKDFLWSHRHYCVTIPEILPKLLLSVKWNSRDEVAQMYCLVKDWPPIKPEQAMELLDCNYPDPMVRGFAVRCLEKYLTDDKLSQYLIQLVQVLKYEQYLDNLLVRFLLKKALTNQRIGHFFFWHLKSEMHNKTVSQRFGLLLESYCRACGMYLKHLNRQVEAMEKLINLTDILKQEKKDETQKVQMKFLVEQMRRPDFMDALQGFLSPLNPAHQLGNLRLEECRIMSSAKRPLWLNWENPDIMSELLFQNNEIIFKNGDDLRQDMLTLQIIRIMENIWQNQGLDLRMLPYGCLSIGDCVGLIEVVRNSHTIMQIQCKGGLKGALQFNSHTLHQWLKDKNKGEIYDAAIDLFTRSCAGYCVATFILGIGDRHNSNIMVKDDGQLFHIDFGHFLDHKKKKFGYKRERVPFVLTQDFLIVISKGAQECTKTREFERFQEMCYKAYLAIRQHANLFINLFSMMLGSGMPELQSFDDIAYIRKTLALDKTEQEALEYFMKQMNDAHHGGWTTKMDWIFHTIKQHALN
Chain of Serine/threonine-protein kinase Nek1 (Homo sapiens) (Q96PY6 whole entry, the tested form may be a part): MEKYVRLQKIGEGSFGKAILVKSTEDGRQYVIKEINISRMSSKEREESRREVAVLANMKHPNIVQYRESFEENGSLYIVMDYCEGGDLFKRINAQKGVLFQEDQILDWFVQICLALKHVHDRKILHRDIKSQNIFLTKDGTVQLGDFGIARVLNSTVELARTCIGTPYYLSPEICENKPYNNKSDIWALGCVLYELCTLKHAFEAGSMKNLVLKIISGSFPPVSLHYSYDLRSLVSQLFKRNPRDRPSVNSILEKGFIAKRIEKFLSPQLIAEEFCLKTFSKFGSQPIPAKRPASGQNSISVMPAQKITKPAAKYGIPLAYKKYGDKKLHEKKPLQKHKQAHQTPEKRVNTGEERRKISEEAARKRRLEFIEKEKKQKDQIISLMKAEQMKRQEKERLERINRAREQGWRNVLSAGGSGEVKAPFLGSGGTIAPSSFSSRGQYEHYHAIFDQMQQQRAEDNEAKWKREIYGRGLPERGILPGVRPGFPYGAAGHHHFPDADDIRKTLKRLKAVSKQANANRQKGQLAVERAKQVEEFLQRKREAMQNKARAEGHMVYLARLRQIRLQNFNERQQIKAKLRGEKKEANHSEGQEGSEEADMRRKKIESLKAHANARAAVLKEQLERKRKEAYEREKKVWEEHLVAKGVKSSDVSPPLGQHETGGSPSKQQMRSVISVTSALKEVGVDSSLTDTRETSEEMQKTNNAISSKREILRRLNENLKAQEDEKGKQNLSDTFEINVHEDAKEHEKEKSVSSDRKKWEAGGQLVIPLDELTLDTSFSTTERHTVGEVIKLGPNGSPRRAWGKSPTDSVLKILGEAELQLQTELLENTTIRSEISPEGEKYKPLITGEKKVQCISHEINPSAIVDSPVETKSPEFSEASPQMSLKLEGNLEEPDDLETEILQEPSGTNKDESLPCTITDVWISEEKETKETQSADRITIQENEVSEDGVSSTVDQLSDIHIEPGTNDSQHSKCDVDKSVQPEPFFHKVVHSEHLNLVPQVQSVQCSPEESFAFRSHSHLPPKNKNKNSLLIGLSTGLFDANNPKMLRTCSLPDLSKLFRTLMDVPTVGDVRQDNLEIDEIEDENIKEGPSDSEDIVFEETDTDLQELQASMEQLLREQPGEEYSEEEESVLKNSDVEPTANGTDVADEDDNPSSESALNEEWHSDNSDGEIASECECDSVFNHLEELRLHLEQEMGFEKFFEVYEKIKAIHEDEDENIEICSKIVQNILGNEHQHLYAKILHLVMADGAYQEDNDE

With COCCN[C@H]1CC[C@H](Nc2cc(-c3csc(NCC4(C#N)CCOCC4)n3)c(Cl)cn2)CC1 the Activity [1] was 98%, the GI50 [2] was 37 nM and the MRT last [3] was 3.59 h. The Activity [4] was 76%, the Activity [5] was 98% and the Activity [6] was 91%. It also gave an Activity [7] of 99%, an Activity [8] of 74% and an Activity [9] of 95%. The Activity [10] was 85%, the Activity [11] was 100% and the Activity [12] was 98%. The Activity [13] was 79%, the Activity [14] was 100% and the GI50 (Ramos) was 13 nM. The Activity [15] was 100%, the IC50 (CDK2/Cyclin A2) was 2860 nM and the Activity [16] was 89%. For the same compound, the Activity [17] was 68%, the Activity [18] was 90% and the Cmax [19] was 1470 ng/mL.
